Experiments:
Assay type in all cases: functional
[1] = test system: HL-60(TB); experiment: Cytotoxicity against human HL-60(TB) cells assessed as cell growth at 100 nM after 48 hrs by sulforhodamine B assay; settings: HL-60, 48 h, read-out: Activity
Outline: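 NCI 60-cell panel. Cells are grown in RPMI 1640 with 5% FBS and 2 mM L-glutamine, seeded at 5000–40,000 cells/well according to doubling time, and preincubated 24 h. Time-zero plates are TCA-fixed. Compound from DMSO stock is given at five 10-fold or 1/2-log concentrations for 48 h at 37 °C, 5% CO2. Suspension cells are fixed with 80% TCA (final 16%) and SRB-stained, with absorbance at 515 nm. Percent growth is derived from Tz, control and test readings.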

[2] = Cytotoxicity against human Hs 578T cells assessed as cell growth at 10 uM; settings: read-out: Activity
Outline: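 Single-dose NCI-60 screen at 10 µM. Cells were grown in RPMI 1640 with 5% FBS and 2 mM L-glutamine, then treated for 48 h at 37 °C. Protein was measured by SRB staining with absorbance at 515 nm. Percentage growth was recorded, and inhibition percentage was calculated as 100 minus growth percentage.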

[3] = test system: T47D; experiment: Cytotoxicity against human T47D cells assessed as cell growth at 0.001 uM after 48 hrs by sulforhodamine B assay; settings: read-out: Activity
[4] = test system: OVCAR-8; experiment: Cytotoxicity against human OVCAR8 cells assessed as cell growth at 0.01 uM after 48 hrs by sulforhodamine B assay; settings: OVCAR-8, 48 h, read-out: Activity
[5] = test system: IGROV-1; experiment: Growth inhibition of human IGROV1 cells after 48 hrs by sulforhodamine B assay; settings: IGROV-1, 48 h; for CC50: read-out: LC50 (the source's name)
Outline: (§1)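 NCI 60-cell screen, five-dose mode. Cells grown in RPMI 1640 with 5% FBS and 2 mM L-glutamine and plated at 5000-40,000 cells/well according to doubling time. After 24 h preincubation, a Tz plate was TCA-fixed. Five concentrations (10-fold or 1/2 log dilutions) were applied for 48 h at 37 °C. SRB staining read at 515 nm. IC50 taken from [(Ti-Tz)/(C-Tz)]×100 = 50.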

[6] = test system: HT-29; experiment: Cytotoxicity against human HT-29 cells assessed as cell growth at 0.01 uM after 48 hrs by sulforhodamine B assay; settings: HT-29, 48 h, read-out: Activity
[7] = Cytotoxicity against human Hs 578T cells assessed as cell growth at 0.001 uM after 48 hrs by sulforhodamine B assay; settings: read-out: Activity
[8] = test system: NCI-H322M; experiment: Cytotoxicity against human NCI-H322M cells assessed as cell growth at 10 uM after 48 hrs by sulforhodamine B assay; settings: read-out: Activity
[9] = test system: CCRF-CEM; experiment: Cytotoxicity against human CCRF-CEM cells assessed as cell growth at 100 nM after 48 hrs by sulforhodamine B assay; settings: read-out: Activity
Outline: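 NCI-60 five-dose screen. Cells were grown in RPMI 1640 with 5% FBS and 2 mM L-glutamine, plated at 5000–40,000 cells/well and preincubated for 24 h. Time-zero plates were TCA-fixed. DMSO-solubilized drug was added at five concentrations (10-fold or ½-log serial dilutions) for 48 h at 37 °C, 5% CO2. Cells were TCA-fixed, stained with 0.4% SRB and read at 515 nm. Percent growth used time-zero, control and test absorbances.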

[10] = test system: MDA-MB-231; experiment: Cytotoxicity against human MDA-MB-231 cells assessed as cell growth at 100 nM after 48 hrs by sulforhodamine B assay; settings: MDA-MB-231, 48 h, read-out: Activity
[11] = test system: MOLT-4; experiment: Cytotoxicity against human MOLT4 cells assessed as cell growth at 0.01 uM after 48 hrs by sulforhodamine B assay; settings: MOLT-4, 48 h, read-out: Activity
[12] = test system: UACC-62; experiment: Cytotoxicity against human UACC62 cells assessed as cell growth at 10 uM after 48 hrs by sulforhodamine B assay; settings: UACC-62, 48 h, read-out: Activity
[13] = test system: Malme-3M; experiment: Growth inhibition of human MALME-3M cells after 48 hrs by sulforhodamine B assay; settings: for CC50: read-out: LC50 (the source's name); outline: as §1
[14] = test system: UO-31; experiment: Cytotoxicity against human UO31 cells assessed as cell growth at 100 nM after 48 hrs by sulforhodamine B assay; settings: UO-31, 48 h, read-out: Activity
[15] = test system: IGROV-1; experiment: Cytotoxicity against human IGROV1 cells assessed as cell growth at 1 uM after 48 hrs by sulforhodamine B assay; settings: IGROV-1, 48 h, read-out: Activity
[16] = test system: HCT-15; experiment: Growth inhibition of human HCT15 cells after 48 hrs by sulforhodamine B assay; settings: HCT-15, 48 h; for CC50: read-out: LC50 (the source's name); outline: as §1
[17] = test system: Malme-3M; experiment: Cytotoxicity against human MALME-3M cells assessed as cell growth at 1 uM after 48 hrs by sulforhodamine B assay; settings: read-out: Activity
[18] = test system: MDA-MB-231; experiment: Cytotoxicity against human MDA-MB-231 cells assessed as cell growth at 1 uM after 48 hrs by sulforhodamine B assay; settings: MDA-MB-231, 48 h, read-out: Activity
[19] = test system: MDA-MB-435; experiment: Cytotoxicity against human MDA-MB-435 cells assessed as cell growth at 1 uM after 48 hrs by sulforhodamine B assay; settings: MDA-MB-435, 48 h, read-out: Activity
[20] = test system: SNB-19; experiment: Cytotoxicity against human SNB19 cells assessed as cell growth at 10 uM after 48 hrs by sulforhodamine B assay; settings: SNB-19, 48 h, read-out: Activity
[21] = test system: CAKI-1; experiment: Cytotoxicity against human Caki1 cells assessed as cell growth at 10 uM after 48 hrs by sulforhodamine B assay; settings: CAKI-1, 48 h, read-out: Activity
[22] = test system: SNB-75; experiment: Growth inhibition of human SNB75 cells after 48 hrs by sulforhodamine B assay; settings: SNB-75, 48 h; for CC50: read-out: LC50 (the source's name); outline: as §1
[23] = test system: UACC-62; experiment: Cytotoxicity against human UACC62 cells assessed as cell growth at 10 uM; settings: read-out: Activity
Outline: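 NCI-60 screen: cells grown in RPMI 1640 with 5% FBS and 2 mM L-glutamine, plated at 5000–40,000 cells/well according to doubling time, and preincubated 24 h at 37 °C, 5% CO2. The single 10 µM dose (DMSO stock) was added, then incubated 48 h. Cells were TCA-fixed and stained with 0.4% SRB, read at 515 nm, and growth % calculated against time-zero and control plates.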

[24] = test system: SK-MEL-5; experiment: Growth inhibition of human SK-MEL-5 cells after 48 hrs by sulforhodamine B assay; settings: SK-MEL-5, 48 h; for CC50: read-out: LC50 (the source's name); outline: as §1
[25] = test system: SF-268; experiment: Cytotoxicity against human SF268 cells assessed as cell growth at 0.001 uM after 48 hrs by sulforhodamine B assay; settings: SF-268, 48 h, read-out: Activity
[26] = test system: SK-MEL-2; experiment: Growth inhibition of human SK-MEL-2 cells after 48 hrs by sulforhodamine B assay; settings: SK-MEL-2, 48 h; for CC50: read-out: LC50 (the source's name); outline: as §1
[27] = test system: TK-10; experiment: Cytotoxicity against human TK10 cells assessed as cell growth at 0.001 uM after 48 hrs by sulforhodamine B assay; settings: TK-10, 48 h, read-out: Activity

Structure (SMILES)	growth at 0.1 µM [1]	growth at 10 µM [2]	growth at 0.001 µM [3]	growth at 0.01 µM [4]	GI50 [5]	TGI [5]	CC50 [5]	growth at 0.01 µM [6]	growth at 0.001 µM [7]	growth at 10 µM [8]	growth at 0.1 µM [9]	growth at 0.1 µM [10]	growth at 0.01 µM [11]	growth at 10 µM [12]	GI50 [13]	TGI [13]	CC50 [13]	growth at 0.1 µM [14]	growth at 1 µM [15]	GI50 [16]	further results
COc1cc(C)cc(-c2nn(CC#N)cc2-c2ccc(-c3cccc(C(C)=O)c3)nc2)c1	66%	32%	88%	88%	2.73 µM	10.4 µM	> 100 µM	93%	84%	-10%	77%	85%	100%	25%	3.76 µM	96.4 µM	> 100 µM	79%	1%	2.14 µM	TGI [16]: > 100 µM; CC50 [16]: > 100 µM; growth at 1 µM [17]: 38%; growth at 1 µM [18]: 13%; growth at 1 µM [19]: -44%; growth at 10 µM [20]: 19%; growth at 10 µM [21]: -18%; GI50 [22]: 1.96 µM; TGI [22]: 6.24 µM; CC50 [22]: > 100 µM; growth at 10 µM [23]: 27.2%; GI50 [24]: 1.54 µM; TGI [24]: 6.79 µM; CC50 [24]: 39.8 µM; growth at 0.001 µM [25]: 99%; GI50 [26]: 3.73 µM; TGI [26]: 41.3 µM; CC50 [26]: > 100 µM; growth at 0.001 µM [27]: 99%
COc1cc(C)cc(-c2c(-c3ccnc(-c4ccc(C(C)=O)cc4)c3)cnn2CC#N)c1	88%	88.5%	93%	83%	3.57 µM	> 100 µM	> 100 µM	96%	95%	70%	84%	86%	99%	35%	5.82 µM	> 100 µM	> 100 µM	78%	23%	3.14 µM	TGI [16]: > 100 µM; CC50 [16]: > 100 µM; growth at 1 µM [17]: 36%; growth at 1 µM [18]: 21%; growth at 1 µM [19]: 17%; growth at 10 µM [20]: 66%; growth at 10 µM [21]: 25%; GI50 [22]: 2.08 µM; CC50 [22]: > 100 µM; growth at 10 µM [23]: 49.6%; GI50 [24]: 1.94 µM; TGI [24]: 4.96 µM; CC50 [24]: > 100 µM; growth at 0.001 µM [25]: 97%; GI50 [26]: 5.88 µM; TGI [26]: > 100 µM; CC50 [26]: > 100 µM; growth at 0.001 µM [27]: 103%
COc1cc(C)cc(-c2c(-c3ccnc(-c4ccc(N(C)C)cc4)c3)cnn2CC#N)c1	-26%	30.8%	90%	28%	0.0608 µM	40.9 µM	> 100 µM	26%	88%	21%	11%	-5%	81%	16%	0.0598 µM	> 100 µM	> 100 µM	45%	9%	0.0766 µM	TGI [16]: > 100 µM; CC50 [16]: > 100 µM; growth at 1 µM [17]: 40%; growth at 1 µM [18]: 17%; growth at 1 µM [19]: -29%; growth at 10 µM [20]: 35%; growth at 10 µM [21]: -25%; GI50 [22]: 0.0694 µM; TGI [22]: > 100 µM; CC50 [22]: > 100 µM; growth at 10 µM [23]: 20.3%; GI50 [24]: 0.0394 µM; TGI [24]: 0.309 µM; CC50 [24]: > 100 µM; growth at 0.001 µM [25]: 98%; GI50 [26]: 0.204 µM; TGI [26]: > 100 µM; CC50 [26]: > 100 µM; growth at 0.001 µM [27]: 99%
